Sampled rows, rich in hits. Any-hit rate of the full collection: about 1.8%.
NPY1 pot ag: potentiators or agonists of human neuropeptide Y receptor Y1 | P25929 | NPY-Y1 expressing cells, potentiator/agonist activation | activation, % at 3.6 µM | actives 0.37% (n = 220,000) | AID 1304; in the data active = activation above about 33%, passing the limit was not always enough;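 note: cells stimulated with NPY at EC10 then isoproterenol at EC100; 0% = low agonist plus stimulus and 100% = saturating agonist plus stimulus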
Target sequence (P25929 whole entry, looked up): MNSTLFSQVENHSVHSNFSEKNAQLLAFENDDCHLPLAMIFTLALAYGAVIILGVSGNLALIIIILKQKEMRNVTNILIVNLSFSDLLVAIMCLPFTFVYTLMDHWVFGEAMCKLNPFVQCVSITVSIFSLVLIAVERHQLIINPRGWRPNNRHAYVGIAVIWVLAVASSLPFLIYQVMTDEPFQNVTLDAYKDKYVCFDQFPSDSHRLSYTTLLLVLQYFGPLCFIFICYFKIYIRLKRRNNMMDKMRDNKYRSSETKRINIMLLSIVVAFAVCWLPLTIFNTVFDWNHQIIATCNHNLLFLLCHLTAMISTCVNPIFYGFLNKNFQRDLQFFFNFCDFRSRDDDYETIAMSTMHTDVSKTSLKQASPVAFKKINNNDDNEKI
NPY2 pot ag: potentiates or activates human NPY-Y2 receptor | activation, % at 3.6 µM | P49146 | cells expressing NPY-Y2, potentiator/agonist read-out | actives 0.45% (n = 220,000); in the data active = activation above about 27%;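 note: cells stimulated with NPY near EC25 plus isoproterenol at EC100; 0% = vehicle plus submaximal agonist and 100% = vehicle plus saturating agonist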
NPY Y2 blocker: blocks the human neuropeptide Y Y2 receptor | inhibition, % at 2.7 µM | actives 0.99% (n = 140,000) | NPY-Y2 expressing cells, antagonist mode | AID 793; in the data active = inhibition above about 17%;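 note: 0% = vehicle with agonist challenge and 100% = reference antagonist with challenge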
NPY-Y1 antag: NPY-Y1 (human) receptor antagonism | P25929 | HEK293-CNG Y1 cells, membrane potential fluorescence; NPY at EC95, then isoproterenol | inhibition, % at 3.6 µM | actives 1% (n = 200,000);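 active = inhibition above the campaign mean inhibition of all tested compounds plus 3 SD, cut at about 20% in these data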;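 note: 0% = DMSO wells given NPY plus isoproterenol and 100% = isoproterenol alone without NPY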
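System: HEK293 cells with Y1 receptor plus CNG channel / Probe or stimulus: NPY 25 nM then isoproterenol 1 µM plus Ro 20-1724 25 µM / Compound: one concentration, 3.6 µM, in 0.4% DMSO / Schedule: compound incubation 1 h at room temperature, readout 45 min post-stimulation / Measured by: membrane potential fluorescence / Read-out: % inhibition of NPY effect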
NPY-Y1 pot conf: confirmation of human NPY-Y1 receptor potentiators or agonists; shares compounds with NPY1 pot ag; cell-based NPY-Y1 potentiator/agonist assay; activation, % at 3.6 µM; actives 20% (n = 280); AID 1546; in the data active = activation above about 45%;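 note: cells challenged with NPY at its EC10 plus isoproterenol stimulus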
NPY-Y2 counter: NPY-Y2 potentiation or agonism as NPY-Y1 counter-screen; shares compounds with NPY1 pot ag; HEK293-CNG cells, membrane-potential fluorescence (FLIPR), 1536-well; activation, % at 3.6 µM; actives 20% (n = 280); AID 1649; in the data active = activation above about 33%
NPY-Y1 agonist: counter-screen for NPY-Y1 potentiators: agonists of human NPY-Y1. shares compounds with NPY1 pot ag. HEK293 Y1-CNGC, membrane potential fluorescence, agonist mode. activation, % at 3.6 µM. actives 50% (n = 280);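 active = percent activation above the mean of DMSO-only control wells plus 3 SD of those wells, cut at about 18% in these data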;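 note: cells challenged with isoproterenol plus Ro 20-1724 with no NPY in test wells; Y1 agonism lowers isoproterenol-driven cAMP and reduces probe fluorescence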
NPY-Y2 agonist: human NPY-Y2 agonism as NPY-Y1 counter-screen. activation, % at 3.6 µM. HEK293 Y2-CNGC, membrane potential fluorescence, agonist mode. shares compounds with NPY1 pot ag. actives 67% (n = 280). AID 1698;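 active = activation above the solvent-only control wells' mean plus 3 SD, cut at about 11% in these data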;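 note: 0% = DMSO with isoproterenol and 100% = 40 nM NPY maximal response; agonism lowers cAMP so well fluorescence drops in active wells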
CNGC inh 2: blocks cyclic nucleotide gated channel in NPY-Y1 counter-screen; shares compounds with NPY1 pot ag; HEK293-CNG parental, isoproterenol cAMP, membrane potential fluorescence; inhibition, % at 3.6 µM; actives 42% (n = 280); AID 1704;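 active = inhibition above the mean of stimulated solvent-only control wells plus 3 SD, cut at about 22% in these data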;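 note: 0% = isoproterenol-stimulated DMSO wells and 100% = unstimulated DMSO wells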
Numbers without * were called inactive.

Screening CNCC(O)COc1cccc(OC)c1 (stereo not given) returned NPY1 pot ag 56*, NPY2 pot ag 24, NPY-Y1 antag -8, NPY-Y1 pot conf 15, NPY-Y2 counter 14, NPY-Y1 agonist 10, NPY-Y2 agonist 18* and CNGC inh 2 -3.
Screening COc1ccccc1NS(=O)(=O)c1cc(N/C(=N\S(=O)(=O)c2ccccc2)c2ccc(F)cc2)ccc1Cl returned NPY1 pot ag 43*, NPY2 pot ag 28, NPY Y2 blocker -5, NPY-Y1 antag -13, NPY-Y1 pot conf 39, NPY-Y2 counter 26, NPY-Y1 agonist 25*, NPY-Y2 agonist 24* and CNGC inh 2 43*.
For OC(CNC1Cc2ccccc2C1)COc1ccc(Cl)cc1 (stereo not given) the results were NPY1 pot ag 45*, NPY2 pot ag 23, NPY-Y1 pot conf -4, NPY-Y2 counter 6, NPY-Y1 agonist 17*, NPY-Y2 agonist 16* and CNGC inh 2 -11.
For CCOC(=O)CC(NC(=O)Cc1ccccc1)c1ccccc1Cl (stereo not given) the results were NPY1 pot ag -24, NPY2 pot ag 4, NPY Y2 blocker 2 and NPY-Y1 antag 6.
`CC(=O)Nc1nnc(Cc2c[nH]c3ccccc23)s1` gave NPY1 pot ag 11, NPY2 pot ag 4 and NPY-Y1 antag -4.
Screening Cc1nc(-c2ccccc2)sc1C(N)=O returned NPY1 pot ag -17, NPY2 pot ag -10, NPY Y2 blocker 1 and NPY-Y1 antag 5.
COCc1cc(C)nc(SCC[N+](C)(C)CC(=O)Nc2cccc(C(F)(F)F)c2)c1C#N was read as NPY1 pot ag 54*, NPY2 pot ag -6, NPY-Y1 antag -4, NPY-Y1 pot conf 22, NPY-Y2 counter 12, NPY-Y1 agonist 16, NPY-Y2 agonist 6 and CNGC inh 2 4.
Screening COc1ccc(NC(=O)CN2C(=O)C(C)SC(C)C2=O)c(OC)c1 (stereo not given) returned NPY1 pot ag -2, NPY2 pot ag 11, NPY Y2 blocker -1 and NPY-Y1 antag -5.
For c1ccc(-c2nc(-n3ccnc3)nc(-n3ccnc3)n2)cc1 the results were NPY1 pot ag 22, NPY2 pot ag 21, NPY Y2 blocker -2 and NPY-Y1 antag -4.
COc1cc(/C=C(\C#N)c2nc3ccccc3s2)cc([N+](=O)[O-])c1O was read as NPY1 pot ag 17, NPY2 pot ag 13 and NPY-Y1 antag 0.
`COc1ccc(-n2nc3ccc(NS(C)(=O)=O)cc3n2)cc1Cl` gave NPY1 pot ag 42*, NPY2 pot ag 20, NPY Y2 blocker 0, NPY-Y1 antag 3, NPY-Y1 pot conf 43, NPY-Y2 counter 8, NPY-Y1 agonist 46*, NPY-Y2 agonist 16* and CNGC inh 2 17.
Screening CCOC(=O)CSc1nc(=O)n2ccccc2n1 returned NPY1 pot ag 68*, NPY2 pot ag -20, NPY-Y1 antag 7, NPY-Y1 pot conf 2, NPY-Y2 counter -3, NPY-Y1 agonist 2, NPY-Y2 agonist -6 and CNGC inh 2 -5.
`Cc1ccc(OCc2ccc(C(=O)O)o2)c([N+](=O)[O-])c1` gave NPY1 pot ag -16, NPY2 pot ag -3, NPY Y2 blocker 2 and NPY-Y1 antag 5.
For COCCCNc1nc2c(c(=O)[nH]c(=O)n2C)n1CC(O)COc1ccccc1 (stereo not given) the results were NPY1 pot ag 96*, NPY2 pot ag 29, NPY Y2 blocker 0, NPY-Y1 antag 5, NPY-Y1 pot conf 3, NPY-Y2 counter 2, NPY-Y1 agonist -1, NPY-Y2 agonist 12* and CNGC inh 2 8.
`CC(O)C1CCC2C3CC[C@H]4CC(O)CCC4(C)C3CC3(OCCO3)C12C` (stereo not given in full) gave NPY1 pot ag 57*, NPY2 pot ag 9, NPY Y2 blocker -3, NPY-Y1 antag 2, NPY-Y1 pot conf 6, NPY-Y2 counter 3, NPY-Y1 agonist -10, NPY-Y2 agonist 2 and CNGC inh 2 12.
`O=C(OCC(=O)N1CCCc2ccccc21)c1cnc(Cl)c(Cl)c1` gave NPY1 pot ag 49*, NPY2 pot ag 19, NPY Y2 blocker 6, NPY-Y1 antag -1, NPY-Y1 pot conf 31, NPY-Y2 counter 16, NPY-Y1 agonist 22*, NPY-Y2 agonist 7 and CNGC inh 2 25*.
For COC(=O)c1sc(-c2ccc(C(C)(C)C)cc2)cc1NC(=O)c1ccccc1C(=O)O the results were NPY1 pot ag 63*, NPY2 pot ag 20, NPY-Y1 pot conf 46*, NPY-Y2 counter 31, NPY-Y1 agonist 39*, NPY-Y2 agonist 12* and CNGC inh 2 24*.
For O=C(c1cc(-c2cccs2)on1)N1CCN(c2ccc(F)cc2)CC1 the results were NPY1 pot ag -4, NPY2 pot ag 6, NPY Y2 blocker 9 and NPY-Y1 antag 9.
`CCN1CCN(c2nc3ccccc3nc2C(C#N)C(=O)OCc2ccccc2)CC1` (stereo not given) gave NPY1 pot ag 40*, NPY2 pot ag 20, NPY Y2 blocker 7, NPY-Y1 antag -3, NPY-Y1 pot conf 62*, NPY-Y2 counter 47*, NPY-Y1 agonist 41*, NPY-Y2 agonist 54* and CNGC inh 2 53*.
For Cc1cc(C2(c3ccc(O)c(C)c3)OC(=O)c3ccccc32)ccc1O the results were NPY1 pot ag -17, NPY2 pot ag -11, NPY Y2 blocker 5 and NPY-Y1 antag 0.
Screening COc1cccc(C(=O)Nc2ccc(F)cc2F)c1 returned NPY1 pot ag -2, NPY2 pot ag 4, NPY Y2 blocker 6 and NPY-Y1 antag 4.
Screening COC(=O)c1ccc(C)c(NC(=O)CCc2ccc(OC)cc2)c1 returned NPY1 pot ag 105*, NPY2 pot ag 8, NPY Y2 blocker 7, NPY-Y1 antag 2, NPY-Y1 pot conf -3, NPY-Y2 counter -4, NPY-Y1 agonist -10, NPY-Y2 agonist -12 and CNGC inh 2 -8.
Screening COc1ccc(CCn2c(C)cc(C(=O)CSc3nnnn3-c3ccccc3)c2C)cc1 returned NPY1 pot ag 65*, NPY2 pot ag -7, NPY Y2 blocker 3, NPY-Y1 antag 1, NPY-Y1 pot conf -52, NPY-Y2 counter -24, NPY-Y1 agonist -35, NPY-Y2 agonist -18 and CNGC inh 2 -30.

Bioassay records as filed in PubChem.
